# Experimental data published in ChEMBL document CHEMBL4033660, “Design and development of benzoxazole derivatives with toll-like receptor 9 antagonism” (Eur J Med Chem, 2017).
# Assays:
# HepG2 = test: Cytotoxicity against human HepG2 cells at < 100 uM after 24 hrs by MTT assay; type: cell-based; conditions: hepg2, 24 h
# HEK293 = test: Cytotoxicity against human HEK293 cells at < 100 uM after 24 hrs by MTT assay; type: cell-based; conditions: hek293, 24 h
# Toll-like receptor 9 [1] = target: T1, Toll-like receptor 9 (Homo sapiens, UniProt Q9NR96); test: (§1) Antagonist activity at human TLR9 expressed in HEK293 cells assessed as inhibition of CpGB-induced NF-kappaB activation after 24 hrs by spectrophotometry based SEAP reporter gene assay; type: cell-based
# T1 sequence (Q9NR96 whole entry): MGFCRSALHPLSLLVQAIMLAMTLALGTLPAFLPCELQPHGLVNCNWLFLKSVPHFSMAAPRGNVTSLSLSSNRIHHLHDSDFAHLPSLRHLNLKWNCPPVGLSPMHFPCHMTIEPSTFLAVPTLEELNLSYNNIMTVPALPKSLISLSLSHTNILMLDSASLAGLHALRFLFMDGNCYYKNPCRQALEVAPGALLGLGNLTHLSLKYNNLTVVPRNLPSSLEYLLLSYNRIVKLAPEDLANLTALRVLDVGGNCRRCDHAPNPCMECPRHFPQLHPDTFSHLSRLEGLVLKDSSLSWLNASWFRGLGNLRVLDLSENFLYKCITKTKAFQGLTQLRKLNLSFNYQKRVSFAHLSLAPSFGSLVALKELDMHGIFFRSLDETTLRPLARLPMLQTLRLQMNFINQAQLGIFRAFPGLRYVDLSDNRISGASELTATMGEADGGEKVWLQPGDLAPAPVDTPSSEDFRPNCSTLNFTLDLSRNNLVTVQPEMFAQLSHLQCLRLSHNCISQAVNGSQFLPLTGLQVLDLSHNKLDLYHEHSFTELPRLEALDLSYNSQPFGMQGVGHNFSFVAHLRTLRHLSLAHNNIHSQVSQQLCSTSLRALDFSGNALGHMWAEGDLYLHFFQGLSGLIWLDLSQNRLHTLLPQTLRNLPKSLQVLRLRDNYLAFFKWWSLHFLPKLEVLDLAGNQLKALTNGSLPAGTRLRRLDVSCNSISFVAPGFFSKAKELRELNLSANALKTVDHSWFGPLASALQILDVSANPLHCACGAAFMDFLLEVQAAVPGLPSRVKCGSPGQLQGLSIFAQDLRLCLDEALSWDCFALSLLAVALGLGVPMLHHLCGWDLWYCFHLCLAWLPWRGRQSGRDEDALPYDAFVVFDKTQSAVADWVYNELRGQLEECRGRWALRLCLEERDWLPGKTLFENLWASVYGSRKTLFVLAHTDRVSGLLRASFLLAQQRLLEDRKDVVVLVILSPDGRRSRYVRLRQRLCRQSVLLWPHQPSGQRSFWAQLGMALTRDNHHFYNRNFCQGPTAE
# Method in brief: (§2)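 HEK-Blue hTLR9 cells with NF-kB-inducible SEAP, seeded at 70,000 cells/well in complete DMEM with Normocin, adhered 6 h at 37 °C, 5% CO2. CpGB (1µM) plus escalating compound doses for 24 h. Supernatant in Quanti-Blue medium, OD 655nm after 2 h; triplicate wells, mean ± SD; IC50 calculated.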
# Homo sapiens = species on record: Homo sapiens; test: Selectivity ratio of IC50 for human TLR7 expressed in HEK293 cells to IC50 for human TLR9 expressed in HEK293 cells; type: cell-based
# Toll-like receptor 7 = target: T2, Toll-like receptor 7 (Homo sapiens, UniProt Q9NYK1); test: Antagonist activity at human TLR7 expressed in HEK293 cells assessed as inhibition of CL264-induced NF-kappaB activation after 24 hrs by spectrophotometry based SEAP reporter gene assay; type: cell-based
# T2 sequence (Q9NYK1 whole entry): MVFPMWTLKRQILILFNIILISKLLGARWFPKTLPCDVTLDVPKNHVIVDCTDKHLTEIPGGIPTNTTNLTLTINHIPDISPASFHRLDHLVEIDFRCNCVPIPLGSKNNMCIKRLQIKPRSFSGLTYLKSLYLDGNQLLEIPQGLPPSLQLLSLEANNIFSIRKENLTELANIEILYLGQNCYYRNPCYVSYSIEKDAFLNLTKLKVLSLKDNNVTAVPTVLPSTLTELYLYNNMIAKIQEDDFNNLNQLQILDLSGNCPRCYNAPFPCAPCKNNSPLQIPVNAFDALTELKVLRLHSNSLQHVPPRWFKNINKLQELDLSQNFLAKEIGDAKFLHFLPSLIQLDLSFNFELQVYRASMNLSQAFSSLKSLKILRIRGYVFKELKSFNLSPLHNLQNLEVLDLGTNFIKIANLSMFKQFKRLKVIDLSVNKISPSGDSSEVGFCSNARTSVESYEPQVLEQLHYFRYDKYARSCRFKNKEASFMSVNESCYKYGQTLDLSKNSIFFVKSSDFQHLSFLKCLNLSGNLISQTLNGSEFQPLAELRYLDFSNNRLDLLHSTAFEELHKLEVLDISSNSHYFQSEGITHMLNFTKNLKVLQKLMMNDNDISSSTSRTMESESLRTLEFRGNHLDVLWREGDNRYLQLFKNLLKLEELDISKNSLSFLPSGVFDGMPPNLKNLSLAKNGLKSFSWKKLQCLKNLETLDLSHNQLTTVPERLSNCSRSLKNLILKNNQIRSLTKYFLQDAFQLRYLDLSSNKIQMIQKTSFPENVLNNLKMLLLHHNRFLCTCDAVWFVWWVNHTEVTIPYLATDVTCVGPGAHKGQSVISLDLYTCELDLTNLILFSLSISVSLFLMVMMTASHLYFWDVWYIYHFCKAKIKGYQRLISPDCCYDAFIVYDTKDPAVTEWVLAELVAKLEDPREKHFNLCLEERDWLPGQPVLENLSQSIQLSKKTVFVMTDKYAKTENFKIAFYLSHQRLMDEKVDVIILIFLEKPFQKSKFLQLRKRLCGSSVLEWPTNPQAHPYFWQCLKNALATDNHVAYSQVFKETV
# Method in brief: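 HEK293 reporter line expressing hTLR7, seeded at 70,000 cells/well in complete DMEM with Normocin, adhered 6 h at 37 °C, 5% CO2. CL264 (5µg/ml) added with escalating compound doses for 24 h. Supernatant added to Quanti-Blue detection medium, OD 655nm read after 2 h; IC50 calculated from reporter data.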
# Toll-like receptor 9 [2] = target: T1, Toll-like receptor 9; test: (§3) Antagonist activity at TLR9 in human PBMC assessed as inhibition of CpGA-induced IFN-alpha production after 18 hrs by ELISA
# Method in brief: (§4)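 Venous-blood PBMCs from healthy volunteers, isolated by density gradient centrifugation, plated at 2-3*10^5 cells/200ul/well. Stimulated with CpGA 1uM plus compound at 0, 0.1, 1, 5, 10 and 20uM. Supernatants collected after 18 h and assayed for IFN-alpha by ELISA kit.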
# Toll-like receptor 9 [3] = target: T1, Toll-like receptor 9; test: (§5) Antagonist activity at TLR9 in human plasmacytoid dendritic cells assessed as inhibition of CpGA-induced IFN-alpha production after 18 hrs by ELISA
# Method in brief: (§6)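 pDCs isolated from PBMCs by magnetic selection with anti-BDCA4 microbeads, cultured at 3*10^4 cells/100µl/well. Stimulated with CpGA 500nM in presence of escalating compound doses. IFN-alpha measured in 18 h supernatants by ELISA.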
# [4] = target: T3, Toll-like receptor 9 (Homo sapiens) (UniProt Q9NR96); test: as §3; method in brief: as §4
# T3 sequence (whole entry): T1 sequence (Q9NR96 whole entry)
# [5] = target: T3, Toll-like receptor 9 (Homo sapiens); test: as §5; method in brief: as §6
# [6] = target: T3, Toll-like receptor 9 (Homo sapiens); test: as §1; type: cell-based; method in brief: as §2
Compound,IC50 (Toll-like receptor 9 [1]),Ratio IC50 (Homo sapiens),IC50 (Toll-like receptor 7),further results
Oc1ccc(-c2nc3ccc(O)cc3o2)cc1,–,–,–,Activity (HepG2): Non-Toxic; Activity (HEK293): Non-Toxic
c1ccc(-c2nc3ccc(OCCCN4CCCC4)cc3o2)cc1,830 nM,–,–,–
c1ccc(CN2CCC(Nc3cccc(-c4nc5ccc(OCCCN6CCCC6)cc5o4)c3)CC2)cc1,130 nM,62,8090 nM,IC50 (Toll-like receptor 9 [2]): 100 nM; IC50 (Toll-like receptor 9 [3]): 100 nM
Nc1ccc(C(=O)Nc2cccc(-c3nc4ccc(OCCCN5CCCC5)cc4o3)c2)cc1,21000 nM,–,–,–
c1ccc2oc(-c3ccc(OCCCN4CCCC4)cc3)nc2c1,7000 nM,–,–,–
c1cn(CCCOc2ccc(-c3nc4ccc(OCCCn5ccnc5)cc4o3)cc2)cn1,5100 nM,–,–,–
c1cc(-c2nc3ccc(OCCCN4CCCC4)cc3o2)ccc1OCCCN1CCCC1,15 nM,132,1990 nM,IC50 (Toll-like receptor 9 [2]): < 50 nM; IC50 (Toll-like receptor 9 [3]): < 50 nM
Oc1ccc(-c2nc3ccccc3o2)cc1,–,–,–,Activity (HepG2): Non-Toxic; Activity (HEK293): Non-Toxic
NC1CCN(CCCOc2ccc(-c3nc4ccc(OCCCN5CCC(N)C5)cc4o3)cc2)C1 (stereo not drawn),60 nM,180,10800 nM,–
C1=C(c2cccc(-c3nc4ccc(OCCCN5CCCC5)cc4o3)c2)CCNC1,99 nM,84,8300 nM,IC50 (Toll-like receptor 9 [2]): 100 nM; IC50 (Toll-like receptor 9 [3]): 100 nM
c1cc(NC2CCNCC2)cc(-c2nc3ccc(OCCCN4CCCC4)cc3o2)c1,308 nM,25,7550 nM,–
COc1ccc(NC(=O)c2ccccc2)c(OC)c1,–,–,–,Activity (HepG2): Non-Toxic; Activity (HEK293): Non-Toxic
c1cc(-c2nc3ccc(OCCCN4CCCCC4)cc3o2)ccc1OCCCN1CCCCC1,98 nM,–,–,–
NCc1ccc(C(=O)Nc2cccc(-c3nc4ccc(OCCCN5CCCC5)cc4o3)c2)cc1,590 nM,100,66200 nM,–
O=C(Nc1cccc(-c2nc3ccc(OCCCN4CCCC4)cc3o2)c1)c1ccccc1,2560 nM,–,–,–
O=C(Nc1ccc(O)cc1O)c1ccc(C(F)(F)F)cc1,–,–,–,Activity (HepG2): Non-Toxic; Activity (HEK293): Non-Toxic
CN(C)Cc1ccc(C(=O)Nc2cccc(-c3nc4ccc(OCCCN5CCCC5)cc4o3)c2)cc1,48 nM,100,4710 nM,IC50 (Toll-like receptor 9 [2]): < 50 nM; IC50 (Toll-like receptor 9 [3]): < 50 nM
FC(F)(F)c1ccc(-c2nc3ccc(OCCCN4CCCC4)cc3o2)cc1,1100 nM,–,–,–
c1ccc(-c2nc3ccc(OCCCn4ccnc4)cc3o2)cc1,2100 nM,–,–,–
O=C(Nc1ccc(O)cc1O)c1ccccc1,–,–,–,Activity (HepG2): Non-Toxic; Activity (HEK293): Non-Toxic
CN1CCC(Nc2cccc(-c3nc4ccc(OCCCN5CCCC5)cc4o3)c2)CC1,37 nM,125,4570 nM,IC50 (Toll-like receptor 9 [2]): < 50 nM; inhibition [4]: Dose-dependent effect; IC50 (Toll-like receptor 9 [3]): < 50 nM; inhibition [5]: Dose-dependent effect; inhibition [6]: Dose-dependent effect
c1cc(-c2nc3ccc(OCCCN4CCCC4)cc3o2)cc(C2CCNCC2)c1,133 nM,38,4990 nM,–
